From ChEMBL document CHEMBL5030525, “Design, synthesis and antitumor activity evaluation of trifluoromethyl-substituted pyrimidine derivatives” (Bioorg Med Chem Lett, 2021)
Active and inactive are the calls of the source. The rule behind the calls is not given here.

Key:
GES1 = assay: Cytotoxicity against human GES1 cells assessed as reduction in cell viability measured after 72 hrs by MTT assay; format: cell-based; settings: GES1, 72 h
How it was run: (§1)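 Cells in log phase were seeded at 3000–5000 per well and cultured 24 h at 37 °C, then exposed to a range of compound concentrations in fresh medium for 72 h. MTT was added and incubated 4 h at 37 °C, formazan was dissolved in DMSO, and absorbance was read at 490 nm. IC50 was taken from survival rate, as mean ± SD of three independent experiments. Stocks were 10 mM in DMSO.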

NCI-H1975 [1] = assay: Antiproliferative activity against human NCI-H1975 cells assessed as inhibition of cell growth measured after 72 hrs by MTT assay; format: functional, cell-based; settings: NCI-H1975, 72 h; how it was run: as §1
PC-3 = assay: Antiproliferative activity against human PC-3 cells assessed as inhibition of cell growth measured after 72 hrs by MTT assay; format: functional, cell-based; settings: PC-3, 72 h; how it was run: as §1
[2] = Selectivity index, ratio of IC50 for cytotoxicity against human GES1 cells to IC50 for antiproliferative activity against human NCI-H1975 cells; format: toxicity, cell-based; settings: GES1 cells versus NCI-H1975 cells, read-out: Ratio IC50
How it was run: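 Ratio of GES-1 IC50 to H1975 IC50. Both came from the 72 h MTT assay, with IC50 as the mean ± SD of three separate experiments.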

MGC-803 = assay: Antiproliferative activity against human MGC-803 cells assessed as inhibition of cell growth measured after 72 hrs by MTT assay; format: functional, cell-based; settings: MGC-803, 72 h; how it was run: as §1
MCF7 = assay: Antiproliferative activity against human MCF7 cells assessed as inhibition of cell growth measured after 72 hrs by MTT assay; format: functional, cell-based; settings: MCF7, 72 h; how it was run: as §1
NCI-H1975 [3] = assay: Induction of apoptosis in human NCI-H1975 cells assessed as increase in Bax protein expression at 1 to 4 uM measured after 48 hrs by western blot analysis; format: functional, cell-based; settings: dose 1-4 µM
How it was run: (§2)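 H1975 cells in dishes were incubated 24 h, then treated at 0, 1, 2 or 4 μM for 48 h. Cells were trypsinised and lysed in RIPA, and protein was quantified by BCA. Proteins were separated by SDS-PAGE, transferred to nitrocellulose, and blocked in 5% skim milk. Primary antibodies were applied overnight at 4 °C, then secondary (1:10000) for 2 h. Detection was by ECL, with GAPDH as control and densitometry.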

NCI-H1975 [4] = assay: Effect on cell cycle progression in human NCI-H1975 cells assessed a accumulation of cells at G2/M phase at 2 uM measured after 24 hrs by RNase A/PI staining based flow cytometry analysis (Rvb= 5.78%); format: functional
NCI-H1975 [5] = assay: Induction of apoptosis in human NCI-H1975 cells assessed as increase in total apoptotic cells at 2 uM measured after 48 hrs by Annexin V-FITC/PI staining double staining based flow cytometry analysis (Rvb= 3.86%); format: functional
NCI-H1975 [6] = assay: Induction of apoptosis in human NCI-H1975 cells assessed as increase in total apoptotic cells at 4 uM measured after 48 hrs by Annexin V-FITC/PI staining double staining based flow cytometry analysis (Rvb= 3.86%); format: functional
NCI-H1975 [7] = assay: Induction of apoptosis in human NCI-H1975 cells assessed as increase in total apoptotic cells at 1 uM measured after 48 hrs by Annexin V-FITC/PI staining double staining based flow cytometry analysis (Rvb= 3.86%); format: functional
NCI-H1975 [8] = assay: Induction of apoptosis in human NCI-H1975 cells assessed as nucleus shrinkage at 2 to 4 uM measured after 48 hrs by DAPI staining based fluorescence microscopic analysis; format: functional, cell-based; settings: dose 2-4 µM
How it was run: (§3)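 H1975 cells were seeded at 2×10^5 per well and incubated 24 h, then exposed to 0, 2 or 4 μM for 48 h. Cells were PBS-washed, fixed in pre-cooled methanol at 4 °C for 10 min, and stained with DAPI in the dark. Nuclear morphology was imaged by fluorescence microscopy.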

NCI-H1975 [9] = assay: Induction of apoptosis in human NCI-H1975 cells assessed as broken nucleus at 2 to 4 uM measured after 48 hrs by DAPI staining based fluorescence microscopic analysis; format: functional, cell-based; settings: dose 2-4 µM; how it was run: as §3
NCI-H1975 [10] = assay: Inhibition of colony formation in human NCI-H1975 cells measured after 9 days by crystal violet staining based microscopic analysis; format: functional, cell-based; settings: time 9.0 day
How it was run: (§4)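 Log-phase cells were seeded at 1000 per well, incubated about 24 h, then exposed to 0, 1, 2 or 4 μM for 9 days. Cells were PBS-washed, fixed with ice-cold methanol for 30 min, and stained with crystal violet for 30 min. Plates were photographed and colonies examined by microscopy.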

NCI-H1975 [11] = assay: Effect on cell cycle progression in human NCI-H1975 cells assessed a accumulation of cells at G1 phase at 2 uM measured after 24 hrs by RNase A/PI staining based flow cytometry analysis (Rvb= 42.16%); format: functional
NCI-H1975 [12] = assay: Effect on cell cycle progression in human NCI-H1975 cells assessed a accumulation of cells at G2/M phase at 4 uM measured after 24 hrs by RNase A/PI staining based flow cytometry analysis (Rvb= 5.78%); format: functional
NCI-H1975 [13] = assay: Induction of apoptosis in human NCI-H1975 cells assessed as increase in P53 expression at 1 to 4 uM measured after 48 hrs by western blot analysis; format: functional, cell-based; settings: dose 1-4 µM; how it was run: as §2
NCI-H1975 [14] = assay: Effect on cell cycle progression in human NCI-H1975 cells assessed a accumulation of cells at G2/M phase at 1 uM measured after 24 hrs by RNase A/PI staining based flow cytometry analysis (Rvb= 5.78%); format: functional
NCI-H1975 [15] = assay: Induction of apoptosis in human NCI-H1975 cells assessed as increase in total apoptotic cells at 1 uM measured after 72 hrs by Annexin V-FITC/PI staining double staining based flow cytometry analysis (Rvb= 3.86%); format: functional
NCI-H1975 [16] = assay: Effect on cell cycle progression in human NCI-H1975 cells assessed a accumulation of cells at S phase at 2 uM measured after 24 hrs by RNase A/PI staining based flow cytometry analysis (Rvb= 52.06%); format: functional
NCI-H1975 [17] = assay: Induction of apoptosis in human NCI-H1975 cells assessed as down regulation of Bcl-2 expression at 1 to 4 uM measured after 48 hrs by western blot analysis; format: functional, cell-based; settings: dose 1-4 µM; how it was run: as §2
NCI-H1975 [18] = assay: Effect on cell cycle progression in human NCI-H1975 cells assessed a accumulation of cells at S phase at 4 uM measured after 24 hrs by RNase A/PI staining based flow cytometry analysis (Rvb= 52.06%); format: functional
NCI-H1975 [19] = assay: Induction of apoptosis in human NCI-H1975 cells assessed as increase in total apoptotic cells at 2 uM measured after 72 hrs by Annexin V-FITC/PI staining double staining based flow cytometry analysis (Rvb= 3.86%); format: functional
NCI-H1975 [20] = assay: Induction of apoptosis in human NCI-H1975 cells assessed as appearance of dense particles at 2 to 4 uM measured after 48 hrs by DAPI staining based fluorescence microscopic analysis; format: functional, cell-based; settings: dose 2-4 µM; how it was run: as §3
NCI-H1975 [21] = assay: Induction of apoptosis in human NCI-H1975 cells assessed as increase in total apoptotic cells at 4 uM measured after 72 hrs by Annexin V-FITC/PI staining double staining based flow cytometry analysis (Rvb= 3.86%); format: functional
NCI-H1975 [22] = assay: Induction of apoptosis in human NCI-H1975 cells assessed as increase in number of change in apoptotic morphology at 2 to 4 uM measured after 48 hrs by DAPI staining based fluorescence microscopic analysis; format: functional, cell-based; settings: dose 2-4 µM; how it was run: as §3
NCI-H1975 [23] = assay: Inhibition of colony formation in human NCI-H1975 cells at 4 uM measured after 9 days by crystal violet staining based microscopic analysis relative to control; format: functional; settings: NCI-H1975, 216 h, time 9 day; how it was run: as §4
NCI-H1975 [24] = assay: Effect on cell cycle progression in human NCI-H1975 cells assessed a accumulation of cells at G1 phase at 1 uM measured after 24 hrs by RNase A/PI staining based flow cytometry analysis (Rvb= 42.16%); format: functional
NCI-H1975 [25] = assay: Effect on cell cycle progression in human NCI-H1975 cells assessed a accumulation of cells at G1 phase at 4 uM measured after 24 hrs by RNase A/PI staining based flow cytometry analysis (Rvb= 42.16%); format: functional
NCI-H1975 [26] = assay: Effect on cell cycle progression in human NCI-H1975 cells assessed a accumulation of cells at S phase at 1 uM measured after 24 hrs by RNase A/PI staining based flow cytometry analysis (Rvb= 52.06%); format: functional

O=c1[nH]cc(F)c(=O)[nH]1 [FLUOROURACIL]
IC50 (GES1): 19.3 µM
IC50 (NCI-H1975 [1]): 9.37 µM
IC50 (PC-3): 6.23 µM
selectivity ratio [2]: 2.06
IC50 (MGC-803): 9.05 µM
IC50 (MCF7): 8.77 µM

FC(F)(F)c1ccc(CSc2nc(Sc3nncs3)cc(C(F)(F)F)n2)cc1
Activity (NCI-H1975 [3]): Active
IC50 (GES1): 37.4 µM
Activity (NCI-H1975 [4]): 21.28%
Activity (NCI-H1975 [5]): 11.13%
Activity (NCI-H1975 [6]): 16.68%
IC50 (NCI-H1975 [1]): 2.27 µM
Activity (NCI-H1975 [7]): 5.04%
Activity (NCI-H1975 [8]): Active
IC50 (PC-3): 7.88 µM
selectivity ratio [2]: 16.5
Activity (NCI-H1975 [9]): Active
inhibition (NCI-H1975 [10]): Dose-Dependent Effect
Activity (NCI-H1975 [11]): 31.16%
Activity (NCI-H1975 [12]): 30.39%
Activity (NCI-H1975 [13]): Active
Activity (NCI-H1975 [14]): 13.63%
Activity (NCI-H1975 [15]): 7.7%
IC50 (MGC-803): 10.8 µM
Activity (NCI-H1975 [16]): 47.56%
Activity (NCI-H1975 [17]): Active
Activity (NCI-H1975 [18]): 44.55%
Activity (NCI-H1975 [19]): 17.31%
IC50 (MCF7): 8.81 µM
Activity (NCI-H1975 [20]): Active
Activity (NCI-H1975 [21]): 29.08%
Activity (NCI-H1975 [22]): Active
inhibition at 4 µM (NCI-H1975 [23]): 90%
Activity (NCI-H1975 [24]): 34.53%
Activity (NCI-H1975 [25]): 25.06%
Activity (NCI-H1975 [26]): 51.84%
